Laboratory results from ChEMBL document CHEMBL3351381, “Synthesis, structure-activity relationship studies, and antibacterial evaluation of 4-chromanones and chalcones, as well as olympicin A and derivatives” (J Med Chem, 2014).
Values after ≈ are worked out from the molar mass of the structure shown. Active and inactive are the calls of the source. No cut-off for these calls is given here.

How the values were obtained:
[1] = Inhibition of purified recombinant Escherichia coli topoisomerase 1 assessed as relaxation of supercoiled plasmid DNA after 30 mins by electrophoretic analysis
[2] = test system: Enterococcus faecalis; assay: Antimicrobial activity against Enterococcus faecalis ATCC 33186 by microbroth dilution method; type: functional
[3] = test system: Escherichia coli; assay: Antimicrobial activity against tolC-deficient Escherichia coli by microbroth dilution method; type: functional
[4] = test system: Staphylococcus aureus; assay: Antimicrobial activity against methicillin-resistant Staphylococcus aureus NRS 70 by microbroth dilution method; type: functional
[5] = test system: Mycobacterium tuberculosis; assay: Antimicrobial activity against Mycobacterium tuberculosis H37Rv by microbroth dilution method; type: functional
[6] = target: DNA gyrase (Escherichia coli, UniProt P0AES4+P0AES6); assay: Inhibition of Escherichia coli DNA gyrase assessed as supercoiled plasmid DNA formation after 30 mins by electrophoretic analysis; type: protein-complex assay
[7] = Inhibition of Escherichia coli topoisomerase 4 assessed as inhibition of decatenation of catenated kinetoplast DNA after 30 mins by electrophoretic analysis
[8] = test system: Pseudomonas aeruginosa; assay: Antimicrobial activity against Pseudomonas aeruginosa PAO1 at >200 ug/ml by microbroth dilution method; type: functional
[9] = test system: Vero; assay: Cytotoxicity against african green monkey Vero cells assessed as reduction in cell viability by MTT assay; type: cell-based; conditions: Chlorocebus sabaeus
Outline: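 Vero kidney epithelial cells (ATCC CCL-81) in DMEM/10% FBS, trypsinized, seeded near 10% confluence, left overnight to adhere; medium swapped for DMEM/FBS with 2-fold serial compound dilutions.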

[10] = Selectivity index, ratio of CC50 for african green monkey Vero cells to IC50 for methicillin-resistant Staphylococcus aureus NRS 70; type: functional
Outline: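 Vero kidney epithelial cells were grown in DMEM/10% FBS, trypsinized, seeded at about 10% confluence and left overnight to adhere. They were then exposed to 2-fold serial compound dilutions in DMEM/FBS, and viability was read by MTT after overnight solubilization. SI = cytotoxic IC50 divided by MIC against MRSA.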

[11] = Solubility of the compound in DMEM/FBS medium; type: physicochemical
Outline: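 Solubility limit estimated from 2-fold serial dilutions in DMEM with 5% FBS kept overnight at 37 °C; highest concentration with no visible precipitate taken.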

[12] = test system: Staphylococcus aureus; assay: Antimicrobial activity against methicillin-sensitive Staphylococcus aureus ATCC 29213 by microbroth dilution method; type: functional
[13] = test system: Klebsiella pneumoniae; assay: Antimicrobial activity against Klebsiella pneumoniae ATCC 33495 at >200 ug/ml by microbroth dilution method; type: functional
[14] = test system: Escherichia coli; assay: Antimicrobial activity against Escherichia coli K-12 by microbroth dilution method; type: functional
[15] = test system: Staphylococcus aureus; assay: Disruption of membrane potential in Staphylococcus aureus Newman assessed as […] at 4 times MIC using DiOC2(3) probe by fluorescence assay; type: functional
Outline: (§1)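 S. aureus Newman grown to OD600nm ≈ 0.3 in Mueller–Hinton II, stained with DiOC2(3) and run on flow cytometry; red/green fluorescence ratio gives membrane potential. CCCP positive control, vancomycin negative control.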

[16] = test system: Staphylococcus aureus; assay: Disruption of membrane potential in Staphylococcus aureus Newman assessed as […] using DiOC2(3) probe by fluorescence assay; type: functional; outline: as §1
[17] = test system: Staphylococcus aureus; assay: Bactericidal activity against Staphylococcus aureus Newman assessed as log reduction in bacterial cell count at 4 times MIC at 6 hrs by time-kill assay relative to control; type: functional
[18] = test system: Staphylococcus aureus; assay: Antimicrobial activity against Staphylococcus aureus Newman; type: functional
[19] = test system: Staphylococcus aureus; assay: Bacteriostatic activity against Staphylococcus aureus Newman assessed as log reduction in bacterial cell count at 4 times MIC up to 24 hrs by time-kill assay relative to control; type: functional
[20] = test system: Staphylococcus aureus; assay: Bactericidal activity against Staphylococcus aureus Newman assessed as log reduction in bacterial cell count at 4 times MIC up to 24 hrs by time-kill assay relative to control; type: functional
[21] = test system: Staphylococcus aureus; assay: Bactericidal activity against Staphylococcus aureus Newman assessed as log reduction in bacterial cell count at MIC up to 24 hrs by time-kill assay relative to control; type: functional

Compound | IC50 [1] [µM] | MIC [2] [µg/mL] | MIC [3] [µg/mL] | MIC [4] [µg/mL] | MIC [5] [µg/mL] | IC50 [6] [µM] | IC50 [7] [µM] | MIC [8] [µg/mL] | IC50 [9] [µg/mL] | Selectivity Index [10] | solubility [11] [µg/mL] | MIC [12] [µg/mL] | MIC [13] [µg/mL] | MIC [14] [µg/mL] | Activity [15] | Activity [16] | further results
CCCCCCOc1ccccc1/C=C/C(=O)c1ccc(O)cc1O | > 500 | 1.56 (≈ 4.58 µM) | > 200 | 0.78 (≈ 2.29 µM) | > 200 | > 1000 | 60 | > 200 | 7.2 (≈ 21.2 µM) | 9.2 | > 200 | 3.13 (≈ 9.19 µM) | > 200 | > 200 | – | – | –
CCCCCCOc1ccccc1C1CC(=O)c2ccc(O)cc2O1 (stereo unspecified) | > 500 | 50 (≈ 147 µM) | 1.56 (≈ 4.58 µM) | 1.56 (≈ 4.58 µM) | > 200 | > 1000 | > 1000 | > 200 | 24.5 (≈ 72 µM) | 15.7 | > 200 | 1.56 (≈ 4.58 µM) | > 200 | > 200 | – | – | –
CCCCCCCCOc1cc(O)cc(O)c1C(=O)C(C)CC (racemic) | > 500 | 0.78 (≈ 2.42 µM) | > 200 | 1.56 (≈ 4.84 µM) | 100 (≈ 310 µM) | > 1000 | 30 | > 200 | – | – | – | 1.56 (≈ 4.84 µM) | > 200 | > 200 | – | – | –
CCCCCCCC1CC(=O)c2c(O)cc(O)cc2O1 (stereo unspecified) | > 500 | 200 (≈ 719 µM) | 1.56 (≈ 5.6 µM) | 3.13 (≈ 11.2 µM) | 50 (≈ 180 µM) | > 1000 | 120 | > 200 | 33 (≈ 119 µM) | 10.5 | 150 (≈ 539 µM) | 12.5 (≈ 44.9 µM) | > 200 | > 200 | – | – | –
CCCCCCCCOc1ccccc1C1CC(=O)c2ccc(O)cc2O1 (stereo unspecified) | > 500 | 1.56 (≈ 4.23 µM) | > 200 | 3.13 (≈ 8.49 µM) | > 200 | > 1000 | > 1000 | > 200 | 17 (≈ 46.1 µM) | 5.4 | > 200 | 12.5 (≈ 33.9 µM) | > 200 | > 200 | – | – | –
CC[C@H](C)C(=O)c1c(O)cc(O)cc1OC/C=C(\C)CCC=C(C)C [OLYMPICIN A] | > 500 | – | – | 1.56 (≈ 4.5 µM) | – | – | 30 | > 200 | – | – | – | – | > 200 | > 200 | Active | Dose-dependent effect | –
C=CCOc1ccccc1/C=C/C(=O)c1ccc(O)cc1O | > 500 | 12.5 (≈ 42.2 µM) | 3.13 (≈ 10.6 µM) | 0.39 (≈ 1.32 µM) | 200 (≈ 675 µM) | – | 250 | > 200 | 21.2 (≈ 71.5 µM) | 54.4 | > 200 | 6.25 (≈ 21.1 µM) | > 200 | > 200 | – | – | LCK [17]: 6
N#CC(C#N)=NNc1cccc(Cl)c1 [CARBONYL CYANIDE M-CHLOROPHENYLHYDRAZONE] | – | – | – | – | – | – | – | – | – | – | – | – | – | – | – | – | MIC [18]: 6.25 µg/mL (≈ 30.5 µM)
O=C(/C=C/c1ccc(N2CCCCC2)cc1)c1ccc(O)cc1O | > 500 | 25 (≈ 77.3 µM) | 12.5 (≈ 38.7 µM) | 3.13 (≈ 9.68 µM) | 100 (≈ 309 µM) | > 1000 | 500 | > 200 | 16.7 (≈ 51.6 µM) | 5.3 | 100 (≈ 309 µM) | 3.13 (≈ 9.68 µM) | > 200 | > 200 | Active | Dose-dependent effect | LCK [19]: <=3
CC1(C)C2CC=C(/C=C/C(=O)c3ccc(O)cc3O)C1C2 (stereo unspecified) | > 500 | 3.13 (≈ 11 µM) | 1.56 (≈ 5.49 µM) | 1.56 (≈ 5.49 µM) | 100 (≈ 352 µM) | – | 60 | > 200 | 6.9 (≈ 24.3 µM) | 4.4 | > 200 | 1.56 (≈ 5.49 µM) | > 200 | > 200 | Active | Dose-dependent effect | LCK [20]: >6; MIC [18]: 1.56 µg/mL (≈ 5.49 µM); LCK [21]: 3
CN[C@H](CC(C)C)C(=O)N[C@H]1C(=O)N[C@@H](CC(N)=O)C(=O)N[C@H]2C(=O)N[C@H]3C(=O)N[C@H](C(=O)N[C@H](C(=O)O)c4cc(O)cc(O)c4-c4cc3ccc4O)[C@H](O)c3ccc(c(Cl)c3)Oc3cc2cc(c3O[C@@H]2O[C@H](CO)[C@@H](O)[C@H](O)[C@H]2O[C@H]2C[C@](C)(N)[C@H](O)[C@H](C)O2)Oc2ccc(cc2Cl)[C@H]1O [VANCOMYCIN] | – | 0.78 (≈ 0.538 µM) | 100 (≈ 69 µM) | < 0.2 | – | – | – | > 200 | – | – | – | 0.39 (≈ 0.269 µM) | > 200 | 100 (≈ 69 µM) | inactive | – | MIC [18]: 0.8 µg/mL (≈ 0.552 µM)
CC(C)=CCCC(C)CC1CC(=O)c2c(O)cc(O)cc2O1 (stereo unspecified) | – | 6.25 (≈ 20.5 µM) | 1.56 (≈ 5.13 µM) | 3.13 (≈ 10.3 µM) | 200 (≈ 657 µM) | – | – | > 200 | 27 (≈ 88.7 µM) | 8.6 | > 200 | – | > 200 | > 200 | Active | Dose-dependent effect | –
